Experimental data from ChEMBL document CHEMBL1158511, “Tricyclic dihydroquinazolinones as novel 5-HT2C selective and orally efficacious anti-obesity agents” (Bioorg Med Chem Lett, 2010).

How the values were obtained:
[1] = biological target: T1, 5-hydroxytryptamine receptor 2B (Homo sapiens, UniProt P41595); assay: Agonist activity at human recombinant 5HT2B receptor expressed in HEK293E cells by FLIPR assay; type: functional, cell-based
Procedure, shortened: (§1)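 Calcium mobilization measured by FLIPR in HEK293E cells expressing human 5-HT2A, 5-HT2B or 5-HT2C receptor. Values are means of ≥2 independent 12-point dose-response curves (n ≥4 where SD is given). mCPP is the positive control.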

[2] = biological target: T2, 5-hydroxytryptamine receptor 2A (Homo sapiens, UniProt P28223); assay: Displacement of [125I]DOI from human recombinant 5HT2A receptor expressed in HEK293E cells; type: cell-based
T2 sequence (P28223 whole entry): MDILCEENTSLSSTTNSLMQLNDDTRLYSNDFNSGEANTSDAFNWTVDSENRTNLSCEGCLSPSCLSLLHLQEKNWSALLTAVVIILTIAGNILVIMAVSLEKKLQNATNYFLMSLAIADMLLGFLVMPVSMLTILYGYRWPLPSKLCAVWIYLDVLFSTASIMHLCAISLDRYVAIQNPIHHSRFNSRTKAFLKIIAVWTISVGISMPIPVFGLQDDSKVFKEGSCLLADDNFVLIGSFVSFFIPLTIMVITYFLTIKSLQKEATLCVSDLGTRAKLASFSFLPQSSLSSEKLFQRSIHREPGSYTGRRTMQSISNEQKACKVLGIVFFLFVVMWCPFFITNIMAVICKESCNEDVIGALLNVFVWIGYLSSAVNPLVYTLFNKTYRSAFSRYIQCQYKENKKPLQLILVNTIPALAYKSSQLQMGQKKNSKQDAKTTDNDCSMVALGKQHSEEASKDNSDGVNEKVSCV
Procedure, shortened: (§2)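 Radioligand binding with [125I]DOI at the human 5-HT2C or 5-HT2A receptor. Ki is the mean of ≥2 independent 12-point dose-response curves (n ≥4 where SD is given).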

[3] = biological target: T2, 5-hydroxytryptamine receptor 2A; assay: Agonist activity at human recombinant 5HT2A receptor expressed in HEK293E cells by FLIPR assay; type: functional, cell-based; procedure, shortened: as §1
[4] = Half life in Sprague-Dawley rat at 1 mg/kg, iv; type: ADME, organism-based; design: dose 1 mg/kg, route intravenous; conditions: in vivo
Procedure, shortened: (§3)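 Male Sprague–Dawley rats were dosed at 1 mpk iv and po. Values are means of 3 animals per route.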

[5] = Half life in Sprague-Dawley rat at 1 mg/kg, po; type: ADME, organism-based; design: dose 1 mg/kg, route oral; conditions: in vivo; procedure, shortened: as §3
[6] = Clearance in Sprague-Dawley rat at 1 mg/kg, iv; type: ADME, organism-based; design: dose 1 mg/kg, route intravenous; conditions: in vivo; procedure, shortened: as §3
[7] = Volume of distribution at steady state in Sprague-Dawley rat at 1 mg/kg, iv; type: ADME, organism-based; design: dose 1 mg/kg, route intravenous; conditions: in vivo, read-out: Vdss; procedure, shortened: as §3
[8] = Tmax in Sprague-Dawley rat at 1 mg/kg, po; type: ADME, organism-based; design: dose 1 mg/kg, route oral; conditions: in vivo
Procedure, shortened: (§4)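 Male Sprague–Dawley rats were dosed po only at 1 or 10 mpk. Values are means of 2 animals. AUC was collected over 4 h. Plasma and total brain levels were taken at 4 h post dose.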

[9] = Cmax in Sprague-Dawley rat at 1 mg/kg, po; type: ADME, organism-based; design: dose 1 mg/kg, route oral; conditions: in vivo; procedure, shortened: as §4
[10] = AUC (0 to infinity) in Sprague-Dawley rat at 1 mg/kg, iv; type: ADME, organism-based; design: time infinity, dose 1 mg/kg, route intravenous; conditions: plasma; procedure, shortened: as §3
[11] = AUC (0 to infinity) in Sprague-Dawley rat at 1 mg/kg, po; type: ADME, organism-based; design: time infinity, dose 1 mg/kg, route oral; conditions: plasma; procedure, shortened: as §3
[12] = Oral bioavailability in Sprague-Dawley rat at 1 mg/kg; type: ADME, organism-based; conditions: in vivo; procedure, shortened: as §3
[13] = Tmax in Sprague-Dawley rat at 10 mg/kg, po; type: ADME, organism-based; design: dose 10 mg/kg, route oral; conditions: in vivo; procedure, shortened: as §4
[14] = Cmax in Sprague-Dawley rat at 10 mg/kg, po; type: ADME, organism-based; design: dose 10 mg/kg, route oral; conditions: in vivo; procedure, shortened: as §4
[15] = AUC in Sprague-Dawley rat at 1 mg/kg, po after 4 hrs; type: ADME, organism-based; design: time < 4 hr, dose 1 mg/kg, route oral; conditions: plasma; procedure, shortened: as §4
[16] = AUC in Sprague-Dawley rat at 10 mg/kg, po after 4 hrs; type: ADME, organism-based; design: time < 4 hr, dose 10 mg/kg, route oral; conditions: plasma; procedure, shortened: as §4
[17] = Plasma concentration in Sprague-Dawley rat at 1 mg/kg, po after 4 hrs; type: ADME, organism-based; design: dose 1 mg/kg, route oral; procedure, shortened: as §4
[18] = Plasma concentration in Sprague-Dawley rat at 10 mg/kg, po after 4 hrs; type: ADME, organism-based; design: dose 10 mg/kg, route oral; procedure, shortened: as §4
Brain [19] = assay: Drug level in Sprague-Dawley rat brain at 1 mg/kg, po after 4 hrs; type: ADME, organism-based; design: dose 1 mg/kg, route oral; conditions: in vivo; procedure, shortened: as §4
Brain [20] = assay: Drug level in Sprague-Dawley rat brain at 10 mg/kg, po after 4 hrs; type: ADME, organism-based; design: dose 10 mg/kg, route oral; conditions: in vivo; procedure, shortened: as §4
Rattus norvegicus [21] = assay: Antiobesity activity in Sprague-Dawley rat assessed as reduction of food intake at 10 mg/kg, po after 20 hrs; type: functional; design: scale not given: the % may be the effect or the level left
Rattus norvegicus [22] = assay: Antiobesity activity in Sprague-Dawley rat assessed as reduction of body weight at 30 mg/kg, po after 4 days; type: functional; design: scale not given: the % may be the effect or the level left
Procedure, shortened: (§5)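 Male Sprague–Dawley rats, about 240 g (n = 8), were dosed orally once daily for 4 days with compound or vehicle (14% propylene glycol, 1% tween, 85% water, v/v/v). Body weight, food and water intake were measured daily and compared with vehicle.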

Rattus norvegicus [23] = assay: Antiobesity activity in Sprague-Dawley rat assessed as reduction of caloric intake at 30 mg/kg, po after 4 days; type: functional; design: scale not given: the % may be the effect or the level left; procedure, shortened: as §5
Rattus norvegicus [24] = organism: Rattus norvegicus; assay: Toxicity in Sprague-Dawley rat; type: organism-based; conditions: in vivo
Cytochrome P450 2C19 = Cytochrome P450 2C19 (Homo sapiens, UniProt P33261); assay: Inhibition of CYP2C19; type: ADME
Cytochrome P450 2C19, sequence (P33261 whole entry): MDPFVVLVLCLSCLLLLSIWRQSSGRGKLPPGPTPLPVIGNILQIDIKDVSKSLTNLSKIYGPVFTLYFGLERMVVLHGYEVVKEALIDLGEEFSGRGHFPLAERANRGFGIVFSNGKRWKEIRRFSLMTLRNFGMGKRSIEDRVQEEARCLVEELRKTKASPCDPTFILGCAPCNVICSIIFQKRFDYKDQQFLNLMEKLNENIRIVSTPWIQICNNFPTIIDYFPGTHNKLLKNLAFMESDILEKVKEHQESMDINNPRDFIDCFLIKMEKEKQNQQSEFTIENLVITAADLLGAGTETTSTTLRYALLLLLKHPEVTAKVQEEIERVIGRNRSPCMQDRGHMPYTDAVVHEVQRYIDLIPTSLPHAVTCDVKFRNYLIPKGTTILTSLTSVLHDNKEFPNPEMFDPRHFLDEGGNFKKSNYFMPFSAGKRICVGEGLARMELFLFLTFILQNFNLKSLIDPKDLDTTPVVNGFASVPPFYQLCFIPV

Cytochrome P450 2D6 = Cytochrome P450 2D6 (Homo sapiens, UniProt P10635); assay: Inhibition of CYP2D6; type: ADME
Cytochrome P450 2D6, sequence (P10635 whole entry): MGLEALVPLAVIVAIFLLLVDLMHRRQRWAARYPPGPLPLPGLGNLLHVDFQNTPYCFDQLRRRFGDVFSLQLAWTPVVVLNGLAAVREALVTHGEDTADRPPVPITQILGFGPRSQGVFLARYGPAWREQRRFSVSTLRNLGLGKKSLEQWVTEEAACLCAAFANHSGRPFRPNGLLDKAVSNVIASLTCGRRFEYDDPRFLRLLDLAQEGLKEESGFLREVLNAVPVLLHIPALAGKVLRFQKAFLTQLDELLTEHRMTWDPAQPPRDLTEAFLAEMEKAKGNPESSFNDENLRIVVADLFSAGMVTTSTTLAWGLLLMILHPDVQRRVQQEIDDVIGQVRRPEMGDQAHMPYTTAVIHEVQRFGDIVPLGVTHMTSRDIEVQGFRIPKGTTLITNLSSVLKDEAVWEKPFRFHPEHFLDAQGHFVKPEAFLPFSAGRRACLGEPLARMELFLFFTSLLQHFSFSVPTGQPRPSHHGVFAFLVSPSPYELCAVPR

Cytochrome P450 3A4 = Cytochrome P450 3A4 (Homo sapiens, UniProt P08684); assay: Inhibition of CYP3A4; type: ADME
Cytochrome P450 3A4, sequence (P08684 whole entry): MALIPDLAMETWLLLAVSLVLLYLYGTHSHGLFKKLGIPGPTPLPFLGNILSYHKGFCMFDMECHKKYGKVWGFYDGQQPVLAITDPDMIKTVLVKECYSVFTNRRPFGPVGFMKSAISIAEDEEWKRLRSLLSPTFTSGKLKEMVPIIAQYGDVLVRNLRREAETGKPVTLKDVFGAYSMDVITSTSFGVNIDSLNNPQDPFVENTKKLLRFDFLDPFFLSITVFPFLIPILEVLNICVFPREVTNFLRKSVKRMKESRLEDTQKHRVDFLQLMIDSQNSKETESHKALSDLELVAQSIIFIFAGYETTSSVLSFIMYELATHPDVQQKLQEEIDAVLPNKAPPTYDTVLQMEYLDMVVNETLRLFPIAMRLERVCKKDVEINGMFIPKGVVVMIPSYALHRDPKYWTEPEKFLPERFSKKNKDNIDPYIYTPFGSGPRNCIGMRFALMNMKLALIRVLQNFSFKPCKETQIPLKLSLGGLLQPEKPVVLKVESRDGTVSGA

CYP1A2 = biological target: T3, CYP1A2 (Homo sapiens, UniProt P05177); assay: Inhibition of CYP1A2 at 10 uM; type: ADME
T3 sequence (P05177 whole entry): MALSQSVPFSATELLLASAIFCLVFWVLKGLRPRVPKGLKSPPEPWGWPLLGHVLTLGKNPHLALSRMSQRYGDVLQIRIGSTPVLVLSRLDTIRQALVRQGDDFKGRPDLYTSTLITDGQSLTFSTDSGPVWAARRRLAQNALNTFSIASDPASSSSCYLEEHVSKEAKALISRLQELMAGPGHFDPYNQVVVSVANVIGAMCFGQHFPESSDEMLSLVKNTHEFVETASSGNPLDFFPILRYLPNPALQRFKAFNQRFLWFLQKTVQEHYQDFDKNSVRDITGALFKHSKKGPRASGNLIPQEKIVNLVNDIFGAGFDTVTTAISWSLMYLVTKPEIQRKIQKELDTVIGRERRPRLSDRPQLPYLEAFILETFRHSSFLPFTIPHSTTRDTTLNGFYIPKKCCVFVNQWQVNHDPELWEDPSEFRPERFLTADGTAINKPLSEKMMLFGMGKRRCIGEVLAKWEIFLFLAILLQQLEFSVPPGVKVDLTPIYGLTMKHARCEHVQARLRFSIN

CYP2C9 = CYP2C9 (Homo sapiens, UniProt P11712); assay: Inhibition of CYP2C9 at 10 uM; type: ADME
CYP2C19 = CYP2C19 (Homo sapiens, UniProt P33261); assay: Inhibition of CYP2C19 at 10 uM; type: ADME
CYP2C19, sequence (P33261 whole entry): as the sequence (P33261 whole entry) above

CYP2D6 = CYP2D6 (Homo sapiens, UniProt P10635); assay: Inhibition of CYP2D6 at 10 uM; type: ADME
CYP2D6, sequence (P10635 whole entry): as the sequence (P10635 whole entry) above

CYP3A4 = CYP3A4 (Homo sapiens, UniProt P08684); assay: Inhibition of CYP3A4 at 10 uM; type: ADME
CYP3A4, sequence (P08684 whole entry): as the sequence (P08684 whole entry) above

hERG = hERG (Homo sapiens, UniProt Q12809); assay: Inhibition of human ERG at 10 uM by patch clamp method
hERG, sequence (Q12809 whole entry): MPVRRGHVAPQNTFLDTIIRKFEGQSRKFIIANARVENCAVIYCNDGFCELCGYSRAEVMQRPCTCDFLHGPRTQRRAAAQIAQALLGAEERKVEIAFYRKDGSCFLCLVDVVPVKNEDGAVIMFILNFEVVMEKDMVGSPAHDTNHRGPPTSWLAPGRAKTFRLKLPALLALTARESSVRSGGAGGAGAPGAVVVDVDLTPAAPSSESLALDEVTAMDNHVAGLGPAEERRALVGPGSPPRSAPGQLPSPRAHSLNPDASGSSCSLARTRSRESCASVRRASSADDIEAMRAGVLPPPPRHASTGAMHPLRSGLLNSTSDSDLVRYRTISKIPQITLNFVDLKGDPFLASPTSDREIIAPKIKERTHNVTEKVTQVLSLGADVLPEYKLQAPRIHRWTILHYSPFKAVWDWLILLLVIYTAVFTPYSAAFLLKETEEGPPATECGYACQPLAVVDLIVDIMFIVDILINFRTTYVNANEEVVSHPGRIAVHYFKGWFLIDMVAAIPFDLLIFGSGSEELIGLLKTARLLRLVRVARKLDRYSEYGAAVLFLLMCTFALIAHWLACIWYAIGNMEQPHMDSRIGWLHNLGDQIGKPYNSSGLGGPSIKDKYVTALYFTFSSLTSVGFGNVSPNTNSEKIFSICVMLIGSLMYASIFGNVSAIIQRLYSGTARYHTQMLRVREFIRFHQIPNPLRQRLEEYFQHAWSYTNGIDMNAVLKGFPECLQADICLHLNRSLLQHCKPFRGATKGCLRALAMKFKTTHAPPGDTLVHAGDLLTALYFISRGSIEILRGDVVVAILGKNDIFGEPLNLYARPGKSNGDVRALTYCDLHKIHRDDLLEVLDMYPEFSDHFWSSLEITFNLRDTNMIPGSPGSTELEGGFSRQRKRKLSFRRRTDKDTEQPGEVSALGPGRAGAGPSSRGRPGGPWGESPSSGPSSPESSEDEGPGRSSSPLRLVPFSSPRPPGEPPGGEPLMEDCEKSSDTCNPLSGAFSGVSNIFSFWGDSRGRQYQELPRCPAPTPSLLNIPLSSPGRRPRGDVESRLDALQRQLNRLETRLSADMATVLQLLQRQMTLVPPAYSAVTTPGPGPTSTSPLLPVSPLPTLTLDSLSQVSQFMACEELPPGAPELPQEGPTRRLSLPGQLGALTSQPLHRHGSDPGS

Cytochrome P450 1A2 = biological target: T4, Cytochrome P450 1A2 (Homo sapiens, UniProt P05177); assay: Inhibition of CYP1A2; type: ADME
T4 sequence (P05177 whole entry): T3 sequence (P05177 whole entry)

Cytochrome P450 2C9 = Cytochrome P450 2C9 (Homo sapiens, UniProt P11712); assay: Inhibition of CYP2C9; type: ADME
Cytochrome P450 2C9, sequence (P11712 whole entry): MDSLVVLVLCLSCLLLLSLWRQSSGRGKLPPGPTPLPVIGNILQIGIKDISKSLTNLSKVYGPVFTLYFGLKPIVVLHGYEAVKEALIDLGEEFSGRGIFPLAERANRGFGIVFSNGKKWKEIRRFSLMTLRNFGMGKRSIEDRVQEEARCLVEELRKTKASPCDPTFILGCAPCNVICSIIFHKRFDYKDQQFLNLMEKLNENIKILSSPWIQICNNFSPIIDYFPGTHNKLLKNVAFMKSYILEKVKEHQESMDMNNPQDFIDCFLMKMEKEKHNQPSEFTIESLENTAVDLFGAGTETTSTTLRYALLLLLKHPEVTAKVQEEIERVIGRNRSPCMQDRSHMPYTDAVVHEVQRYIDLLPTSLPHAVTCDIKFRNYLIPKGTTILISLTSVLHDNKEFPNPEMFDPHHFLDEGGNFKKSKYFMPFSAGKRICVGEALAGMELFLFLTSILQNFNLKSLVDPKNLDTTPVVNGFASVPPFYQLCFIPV

[25] = biological target: T5, 5-hydroxytryptamine receptor 2C (Homo sapiens, UniProt P28335); assay: Displacement of [125I]DOI from human recombinant 5HT2C receptor expressed in HEK293E cells; type: cell-based; procedure, shortened: as §2
T5 sequence (P28335 whole entry): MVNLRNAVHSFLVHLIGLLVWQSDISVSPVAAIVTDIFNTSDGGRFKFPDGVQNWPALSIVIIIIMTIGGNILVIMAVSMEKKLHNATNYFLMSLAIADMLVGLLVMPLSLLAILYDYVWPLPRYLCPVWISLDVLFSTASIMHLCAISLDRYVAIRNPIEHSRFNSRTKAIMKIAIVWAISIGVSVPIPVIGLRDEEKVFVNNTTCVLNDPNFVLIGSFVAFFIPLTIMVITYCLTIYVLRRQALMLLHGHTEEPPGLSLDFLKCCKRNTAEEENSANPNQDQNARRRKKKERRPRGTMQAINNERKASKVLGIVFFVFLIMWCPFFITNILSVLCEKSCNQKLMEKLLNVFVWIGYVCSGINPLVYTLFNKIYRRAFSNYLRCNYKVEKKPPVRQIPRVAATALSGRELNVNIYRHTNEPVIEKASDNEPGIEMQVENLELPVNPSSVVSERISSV

[26] = biological target: T5, 5-hydroxytryptamine receptor 2C; assay: Agonist activity at human recombinant 5HT2C receptor expressed in HEK293E cells by FLIPR assay; type: functional, cell-based; procedure, shortened: as §1
[27] = biological target: T1, 5-hydroxytryptamine receptor 2B; assay: Displacement of [3H]LSD from human recombinant 5HT2B receptor expressed in HEK293E cells

T1 sequence (P41595 whole entry): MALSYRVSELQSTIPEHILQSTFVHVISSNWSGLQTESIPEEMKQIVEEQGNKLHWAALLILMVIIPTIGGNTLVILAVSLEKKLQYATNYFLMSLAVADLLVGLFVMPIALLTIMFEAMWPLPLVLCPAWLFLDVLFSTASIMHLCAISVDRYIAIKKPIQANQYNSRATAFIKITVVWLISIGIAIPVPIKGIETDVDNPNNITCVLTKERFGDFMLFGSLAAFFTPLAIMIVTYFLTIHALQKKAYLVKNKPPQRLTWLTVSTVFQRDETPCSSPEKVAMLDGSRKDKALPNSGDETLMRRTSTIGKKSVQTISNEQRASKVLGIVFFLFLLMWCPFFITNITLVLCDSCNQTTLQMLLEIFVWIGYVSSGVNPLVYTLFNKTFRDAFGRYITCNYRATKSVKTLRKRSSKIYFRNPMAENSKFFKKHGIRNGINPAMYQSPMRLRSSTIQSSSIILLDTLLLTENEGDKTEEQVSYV

Compound: Cc1cccc2c1C(=O)NC1CNCCN21 (single isomer, unassigned; (+))
- EC50 [1]: > 10000 nM
- Ki [2]: 229 nM
- EC50 [3]: > 10000 nM
- half-life [4]: 54 min
- half-life [5]: 150 min
- clearance [6]: 27 mL/min/kg
- Vd [7]: 1.3 L/kg
- Tmax [8]: 60 min
- Cmax [9]: 293 nM
- AUC(0-inf) [10]: 2.34 µM·h
- AUC(0-inf) [11]: 1.15 µM·h
- bioavailability [12]: 49%
- Tmax [13]: 30 min
- Cmax [14]: 5380 nM
- AUC at 4 h [15]: 1.04 µM·h
- AUC at 4 h [16]: 1.24 µM·h
- concentration at 4 h [17]: 219 nM
- concentration at 4 h [18]: 2120 nM
- Drug uptake (Brain [19]): 326 nmol/kg
- Drug uptake (Brain [20]): 3010 nmol/kg
- Activity (Rattus norvegicus [21]): 22%
- Activity (Rattus norvegicus [22]): 4.1%
- Activity (Rattus norvegicus [23]): 16%
- Activity (Rattus norvegicus [24]): Non-toxic
- IC50 (Cytochrome P450 2C19): > 40000 nM
- IC50 (Cytochrome P450 2D6): > 40000 nM
- IC50 (Cytochrome P450 3A4): > 40000 nM
- inhibition at 10 µM (CYP1A2): > 50%
- inhibition at 10 µM (CYP2C9): > 50%
- inhibition at 10 µM (CYP2C19): > 50%
- inhibition at 10 µM (CYP2D6): > 50%
- inhibition at 10 µM (CYP3A4): > 50%
- inhibition at 10 µM (hERG): 37%
- IC50 (Cytochrome P450 1A2): > 40000 nM
- IC50 (Cytochrome P450 2C9): > 40000 nM
- Ki [25]: 89 nM
- EC50 [26]: 45 nM
- Ki [27]: 8.6 nM
